Test results taken from ChEMBL document CHEMBL4834426, “Antimalarial Benzimidazole Derivatives Incorporating Phenolic Mannich Base Side Chains Inhibit Microtubule and Hemozoin Formation: Structure-Activity Relationship and In Vivo Oral Efficacy Studies” (J Med Chem, 2021).
Activity calls are given as the source filed them. No cut-off for these calls is given here.

Key:
[1] = Selectivity index, ratio of IC50 for Cytotoxicity against CHO cells assessed as inhibition of cell viability by MTT assay to IC50 for antimalarial activity against asexual blood stage Plasmodium falciparum NF54 assessed as reduction in parasitemia incubated up to 72 hrs by [3H]hypoxanthine incorporation assay; assay type: toxicity, cell-based; details: hamster, read-out: Selectivity Index
In short: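 Selectivity index is IC₅₀(CHO)/IC₅₀(NF54). […] IC₅₀ came from nonlinear dose-response fitting. Parasite IC₅₀ came from the [³H]-hypoxanthine assay.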

[2] = system: Plasmodium falciparum NF54; experiment: Inhibition of tubulin polymerization in […] Plasmodium falciparum NF54 early gametocytes at 2400 nM incubated for 24 hrs by tubulin tracker Oregon Green staining method
In short: (§1)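 Treatment at 600 nM for asexual parasites (~1% parasitemia, 5% hematocrit, sorbitol-synchronized rings) or 2400 nM for early gametocytes (~2% gametocytemia, 2% hematocrit, 20% I/60% II/20% III). 24 h at 37 °C, 90% N₂/5% CO₂/5% O₂, DMSO <0.1%. Stained with 250 nM Tubulin Tracker Oregon Green 488 for 30 min and Hoechst (100 nM) for 10 min. PBS-washed, imaged live by confocal microscopy. Colchicine (20 μM) positive control.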

Plasmodium falciparum [3] = experiment: Antiplasmodial activity against […] Plasmodium falciparum NF54 early gametocytes transfected with GFP-Luc […] incubated for 48 hrs by microscopy based luciferase reporter gene assay relative to control; assay type: functional, organism-based; details: NF54, 48 h
In short: (§2)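 Transgenic NF54-Pfs16-GFP-Luc gametocytes, read by luciferase reporter. Early assays were set up on day 5 (50% stage II/50% stage III) and late assays on day 10 (40% stage IV/60% stage V). Luciferin was added to lysates at room temperature and bioluminescence read. Methylene blue (5 μM) was the reference. Single-point screens at 1 and 5 μM used n=1 in technical triplicate. IC₅₀ came from a normalized nonlinear fit, n≥3 in triplicate.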

[4] = system: Plasmodium falciparum NF54; experiment: Inhibition of tubulin polymerization in asexual stage (II) Plasmodium falciparum NF54 early gametocytes at 2400 nM incubated for 24 hrs by tubulin tracker Oregon Green staining method; in short: as §1
Plasmodium falciparum [5] = experiment: Antiplasmodial activity against […] Plasmodium falciparum NF54 early gametocytes transfected with GFP-Luc […] at 5 uM incubated for 48 hrs by microscopy based luciferase reporter gene assay relative to control; assay type: functional
In short: (§3)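 NF54-Pfs16-GFP-Luc gametocytes, assays set up day 5 (early, stage II/III) or day 10 (late, stage IV/V). Culture at 2−3% gametocytemia, 1.5% hematocrit, 48 h drug exposure at 37 °C under 90% N₂/5% O₂/5% CO₂. Lysates mixed with luciferin; bioluminescence read with 10 s integration. Dual-point: one biological repeat in technical triplicate. Methylene blue (5 μM) reference.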

[6] = system: Plasmodium falciparum NF54; experiment: Inhibition of tubulin polymerization in asexual stage (I) Plasmodium falciparum NF54 early gametocytes at 2400 nM incubated for 24 hrs by tubulin tracker Oregon Green staining method; in short: as §1
[7] = AUC (0 to t) in Balb/c mouse at 10 mg/kg, po measured up to 24 hrs by LC-MS/MS analysis; assay type: ADME, organism-based; set-up: dose 10 mg/kg, time <=24; details: in vivo
In short: (§4)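 Male Balb/c mice, not fasted, food and water ad libitum; single oral dose. Tail-vein blood into heparinized tubes at 0.5, 1, 3, 5, 7, 9 and 24 h, stored at −80 °C. Whole blood protein-precipitated with acetonitrile containing internal standard, analyzed by LC−MS/MS (LOQ 2 ng/mL). Parameters by noncompartmental analysis with curve stripping. Mean of three mice per point.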

[8] = Metabolic stability in human liver microsomes assessed as compound remaining at 1 uM incubated for 30 mins by LC-MS/MS analysis; assay type: ADME, Microsome; details: read-out: Stabilty
In short: (§5)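 Single-point design: 1 μM compound with 0.4 mg/mL liver microsomes in 0.1 M phosphate buffer pH 7.4 for 30 min. Quenched with ice-cold acetonitrile containing carbamazepine internal standard, centrifuged, analyzed by LC−MS/MS. Percent remaining from internal-standard-corrected peak areas at 30 min versus 0 min. Propranolol, midazolam and MMV390048 as controls.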

[9] = Metabolic stability in rat liver microsomes assessed as compound remaining at 1 uM incubated for 30 mins by LC-MS/MS analysis; assay type: ADME, Microsome; details: read-out: Stabilty; in short: as §5
[10] = Volume of distribution at steady state in Balb/c mouse at 3 mg/kg, iv measured up to 24 hrs by LC-MS/MS analysis; assay type: ADME, organism-based; details: in vivo, read-out: Vdss
In short: (§6)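 Intravenous dosing in male Balb/c mice, fed ad libitum. Tail-vein blood sampled into heparinized tubes at 0.17, 0.5, 1, 3, 5, 7, 9 and 24 h, frozen at −80 °C. Blood extracted by acetonitrile protein precipitation with internal standard; LC−MS/MS quantitation, LOQ 2 ng/mL. Noncompartmental analysis based on curve stripping.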

[11] = Half life in Balb/c mouse at 3 mg/kg, iv measured up to 24 hrs by LC-MS/MS analysis; assay type: ADME, organism-based; details: in vivo; in short: as §6
Plasmodium falciparum [12] = experiment: Antiplasmodial activity against […] Plasmodium falciparum NF54 early gametocytes transfected with GFP-Luc […] at 1 uM incubated for 48 hrs by microscopy based luciferase reporter gene assay relative to control; assay type: functional; in short: as §3
Plasmodium falciparum [13] = experiment: Antiplasmodial activity against […] Plasmodium falciparum NF54 late gametocytes transfected with GFP-Luc […] at 1 uM incubated for 48 hrs by microscopy based luciferase reporter gene assay relative to control; assay type: functional; in short: as §3
CHO = experiment: Cytotoxicity against CHO cells assessed as inhibition of cell viability by MTT assay; assay type: cell-based; details: Cricetulus griseus
[14] = Tmax in Balb/c mouse at 10 mg/kg, po measured up to 24 hrs by LC-MS/MS analysis; assay type: ADME, organism-based; details: in vivo; in short: as §4
Plasmodium falciparum [15] = experiment: Antiplasmodial activity against […] Plasmodium falciparum NF54 late gametocytes transfected with GFP-Luc […] incubated for 48 hrs by microscopy based luciferase reporter gene assay relative to control; assay type: functional, organism-based; details: NF54, 48 h; in short: as §2
[16] = system: Plasmodium falciparum NF54; experiment: Inhibition of tubulin polymerization in asexual blood stage Plasmodium falciparum NF54 at 600 nM incubated for 24 hrs by tubulin tracker Oregon Green staining method; in short: as §1
Plasmodium berghei = experiment: Antimalarial activity against GFP-transfected Plasmodium berghei ANKA infected in NMRI mouse model assessed as reduction in parasitemia at 50 mg/kg, po dosed 4 times relative to control; assay type: functional; set-up: scale not given: the % may be the effect or the level left
In short: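 Mice (n = 3) infected with GFP-transfected P. berghei ANKA. Compound in 70% Tween-80/30% ethanol, diluted 10-fold in water, given orally at 4, 24, 48 and 72 h post-infection. Blood taken day 4 (96 h); parasitemia by flow cytometry, detection limit 0.1%. Activity = difference in mean % parasitemia between control and treated, as % of control.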

[17] = Volume of distribution in Balb/c mouse at 3 mg/kg, iv measured up to 24 hrs by LC-MS/MS analysis; assay type: ADME, organism-based; details: in vivo; in short: as §6
Plasmodium falciparum [18] = experiment: Antimalarial activity against asexual blood stage drug-sensitive Plasmodium falciparum NF54 infected in erythrocytes assessed as reduction in parasitemia incubated up to 72 hrs by [3H]hypoxanthine incorporation assay; assay type: functional, organism-based
In short: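 [³H]-Hypoxanthine incorporation assay (modified) on asexual blood-stage P. falciparum in vitro. IC₅₀ values are means of ≥2 independent experiments.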

[19] = Metabolic stability in mouse liver microsomes assessed as compound remaining at 1 uM incubated for 30 mins by LC-MS/MS analysis; assay type: ADME, Microsome; details: read-out: Stabilty; in short: as §5

CCNCc1cc(Cl)cc(Nc2nc3cc(F)c(F)cc3n2Cc2ccc(C(F)(F)F)cc2)c1O
selectivity ratio at 72 h [1]: > 263 | inhibition [2]: Active | IC50 (Plasmodium falciparum [3]): 460 nM | inhibition [4]: Active | inhibition at 5 µM (Plasmodium falciparum [5]): 91% | inhibition [6]: inactive | AUCt [7]: 321 µmol·min/L | remaining at 0.5 h, 1 µM [8]: > 99% | remaining at 0.5 h, 1 µM [9]: 98% | Vd [10]: 5.8 L/kg | half-life [11]: 6.3 h | inhibition at 1 µM (Plasmodium falciparum [12]): 62% | inhibition at 1 µM (Plasmodium falciparum [13]): 0% | IC50 (CHO): > 50000 nM | Tmax [14]: 2.8 h | IC50 (Plasmodium falciparum [15]): > 5000 nM | inhibition [16]: Active | Activity (Plasmodium berghei): 98% | Vd [17]: 6.9 L/kg | IC50 (Plasmodium falciparum [18]): 190 nM | remaining at 0.5 h, 1 µM [19]: 86%
